Rows were chosen to be rich in hits. Some 5.9% of all compounds tested hit in one or more screens of this group.
GASC1 inh: KDM4C (human) demethylase inhibition | 96,000 compounds, 0.15% hits | GST-KDM4C 2-372, H3K9me3 peptide, LANCE TR-FRET | Q9H3R0 | inhibition, % at 12.5 µM;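 active = mean replicate inhibition above about 25%, with at least 55% of replicates also reaching it, limit read from the data, passing the limit was not always enough; inconclusive = only one of those two conditions met; inactive = neither condition met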
Target sequence (Q9H3R0 2-372 limits assumed): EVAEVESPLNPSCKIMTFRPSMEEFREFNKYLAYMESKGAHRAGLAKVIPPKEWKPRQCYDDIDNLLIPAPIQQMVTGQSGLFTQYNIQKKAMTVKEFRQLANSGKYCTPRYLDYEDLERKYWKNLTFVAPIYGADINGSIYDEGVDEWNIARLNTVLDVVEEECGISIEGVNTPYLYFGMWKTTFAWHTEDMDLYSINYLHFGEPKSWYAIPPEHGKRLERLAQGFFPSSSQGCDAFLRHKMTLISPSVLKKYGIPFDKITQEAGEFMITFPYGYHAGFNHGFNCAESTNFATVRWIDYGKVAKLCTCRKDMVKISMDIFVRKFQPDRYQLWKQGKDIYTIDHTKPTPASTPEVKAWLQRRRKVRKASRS
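System: N-terminal GST-fused human GASC-1 (KDM4C) fragment, residues 2-372; amount: enzyme final amount 10 nM; incubation: reaction 30 min RT, detection step 1 h RT; medium: HEPES buffer, pH 7.5, plus ascorbate; technique: LANCE TR-FRET, Eu antibody, ULight-streptavidin, EDTA, ex 340 nm, em 618/671 nm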
T cruzi growth-1: T. cruzi proliferation inhibition. T. cruzi beta-gal in NIH3T3, GalScreen luminescence, 90 h. inhibition, % at 8.34 µM. 77,000 compounds, 5.9% hits;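 active = mean inhibition above about 93%, with at least 55% of replicates each passing it, limit read from the data, passing the limit was not always enough; inconclusive = only one of those two conditions holds; inactive = neither condition holds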
Pf Dd2 inh: inhibitors of Plasmodium falciparum Dd2 growth | activity change, % at 10 µM | P. falciparum Dd2 growth, SYBR Green, 72 h; active compounds read low | 94,000 compounds, 2.3% hits; in the data active = activity change below about -80%; inconclusive = no clear call, values can overlap the other calls
IDH1 R132H inh: blocks human IDH1 R132H reductase activity; diaphorase/resazurin fluorescence, 60 min; inhibition, % at 10 µM; 70,000 compounds, 0.18% hits; AID 624101; in the data active = inhibition above about 34%; inconclusive = no clear call, values can overlap the other calls; inactive = below about 11%
Target sequence (O75874 whole entry R132H): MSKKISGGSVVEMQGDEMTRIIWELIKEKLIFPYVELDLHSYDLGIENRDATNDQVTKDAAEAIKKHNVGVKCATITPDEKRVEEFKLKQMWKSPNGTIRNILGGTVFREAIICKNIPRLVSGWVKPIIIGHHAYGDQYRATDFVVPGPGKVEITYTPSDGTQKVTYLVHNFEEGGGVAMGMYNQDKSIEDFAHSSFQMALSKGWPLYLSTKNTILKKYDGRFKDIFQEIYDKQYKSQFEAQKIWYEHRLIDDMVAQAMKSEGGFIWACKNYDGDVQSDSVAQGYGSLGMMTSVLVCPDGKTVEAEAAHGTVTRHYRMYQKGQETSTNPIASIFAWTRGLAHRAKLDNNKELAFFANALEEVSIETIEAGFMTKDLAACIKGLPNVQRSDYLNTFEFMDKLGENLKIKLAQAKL
T cruzi growth-2: inhibitors of T. cruzi proliferation; inhibition, % at 8.35 µM; shares compounds with T cruzi growth-1; T. cruzi beta-gal in NIH3T3, GalScreen luminescence, 90 h; 5,600 compounds, 72% hits;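 active = mean replicate inhibition above about 95% and at least 55% of replicates individually reaching it, limit read from the data; inconclusive = only one of the two criteria is met; inactive = neither criterion is met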
T cruzi growth-3: blocks T. cruzi growth in NIH3T3 host cells; inhibition, % at 2.09 µM; T. cruzi beta-gal in NIH3T3, GalScreen luminescence, 90 h; AID 651740; 5,600 compounds, 21% hits; shares compounds with T cruzi growth-1;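 active = mean inhibition above about 95%, with at least 55% of replicates also reaching it, limit read from the data; inconclusive = meets just one of the two conditions; inactive = meets neither condition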
NIH3T3 tox: NIH/3T3 (mouse) viability loss. shares compounds with T cruzi growth-1. AID 651742. NIH/3T3 viability, CellTiter-Glo ATP luminescence, 90 h. cytotoxicity (signal decrease), % at 8.35 µM. 5,600 compounds, 14% hits;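 active = mean signal decrease across replicates above about 35% based on untreated-well scatter, with enough replicates individually passing, limit read from the data; inconclusive = no rule stated though some were filed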
3T3 cytotox 2: cytotoxicity in mouse NIH/3T3 fibroblasts; AID 651744; shares compounds with T cruzi growth-1; NIH/3T3 viability, CellTiter-Glo ATP luminescence, 90 h; inhibition, % at 24.9 µM; 5,600 compounds, 56% hits;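 active = mean loss of cell viability signal at or above a set limit, and enough replicates individually reaching it; inconclusive = meets only the mean limit or only the replicate share; inactive = meets neither condition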
Of the large screens only hits and unclear results are named; the others gave an inactive call (follow-up assays come after a bar, where shown); ! = not active in a repeat.

COc1ccc(C(=O)CC2(O)C(=O)N(CCCC#N)c3ccccc32)c(OC)c1 (stereo unspecified)	none (no result: GASC1 inh, T cruzi growth-1, Pf Dd2 inh)
C[C@@H]1CN([C@@H](C)CO)C(=O)c2cc(NS(=O)(=O)c3ccc(F)cc3)ccc2O[C@@H](C)CCCCO[C@H]1CN(C)S(=O)(=O)c1ccc(F)cc1	T cruzi growth-1 112.6 | T cruzi growth-2 106.8 | T cruzi growth-3 inactive | NIH3T3 tox inactive | 3T3 cytotox 2 inactive
C[C@@H]1CN([C@H](C)CO)S(=O)(=O)c2ccc(-c3ccccc3F)cc2O[C@@H]1CN(C)Cc1cccnc1	none
COC(=O)c1c(NC(=S)NC(C)c2ccncc2)sc2c1CCC(C)C2 (stereo unspecified)	none (no result: GASC1 inh, T cruzi growth-1, Pf Dd2 inh)
CCCCCCC/C=N/NC(=O)CCCCCCC(=O)OC	none (no result: GASC1 inh, T cruzi growth-1, Pf Dd2 inh)
O=C(CCN1C(=O)c2ccccc2C1=O)Nc1ccccc1C(=O)N1CCCC1	none (no result: GASC1 inh, T cruzi growth-1, Pf Dd2 inh)
O=C(C[C@@H]1C[C@H]2c3cc(NC(=O)CC4CC4)ccc3O[C@H]2[C@@H](CO)O1)NCc1cccnc1	none
CCC(SC1=NCCS1)C(=O)Nc1ccc(NC(C)=O)cc1 (stereo unspecified)	none (no result: GASC1 inh, T cruzi growth-1, Pf Dd2 inh)
COC(=O)c1ccc(NC(=O)CN(c2ccc(I)cc2)S(C)(=O)=O)cc1	none (no result: GASC1 inh, T cruzi growth-1, Pf Dd2 inh)
CCCC#Cc1ccc2c(c1)O[C@H](CN(C)S(=O)(=O)c1cccc(OC)c1)[C@@H](C)CN([C@@H](C)CO)S2(=O)=O	none (no result: T cruzi growth-1)
C[C@H]1CCCCO[C@H](CN(C)Cc2ccc3c(c2)OCO3)[C@@H](C)CN([C@@H](C)CO)C(=O)c2cc(NC(=O)Nc3ccc(F)cc3)ccc2O1	T cruzi growth-1 109 | T cruzi growth-2 102 | T cruzi growth-3 99 | NIH3T3 tox inactive | 3T3 cytotox 2 104
C[C@@H]1CN([C@@H](C)CO)C(=O)c2cccc(NC(=O)C3CCOCC3)c2O[C@H]1CN(C)C(=O)Nc1ccc(C(F)(F)F)cc1	T cruzi growth-1 99 | T cruzi growth-2 inactive | T cruzi growth-3 inactive | NIH3T3 tox inactive | 3T3 cytotox 2 29
C[C@@H]1CN([C@@H](C)CO)C(=O)c2cc(C#CCc3ccccc3)cnc2O[C@H]1CN(C)C(=O)C1CCCCC1	T cruzi growth-1 113.6, Pf Dd2 inh -81.8 (no result: IDH1 R132H inh) | T cruzi growth-2 104.8 | T cruzi growth-3 inactive | NIH3T3 tox inactive | 3T3 cytotox 2 106.4
CCC1(C)Cc2c(sc3nnn(CC(=O)N(c4ccccc4)c4ccccc4)c(=O)c23)CO1 (stereo unspecified)	none (no result: GASC1 inh, T cruzi growth-1, Pf Dd2 inh)
C[C@@H]1CCCCO[C@@H](CN(C)Cc2ccc(Cl)c(Cl)c2)[C@H](C)CN([C@@H](C)CO)C(=O)c2cc(NC(=O)Nc3ccc(F)cc3)ccc2O1	T cruzi growth-1 103.6 | T cruzi growth-2 101.4 | T cruzi growth-3 117.3 | NIH3T3 tox inactive | 3T3 cytotox 2 inactive
COc1ccccc1C#Cc1ccc2c(c1)O[C@@H](CN(C)Cc1ccncc1)[C@H](C)CN([C@@H](C)CO)S2(=O)=O	T cruzi growth-1 120.5, Pf Dd2 inh inconclusive | T cruzi growth-2 99.7 | T cruzi growth-3 inactive | NIH3T3 tox 73.3 | 3T3 cytotox 2 81.2
CC(C)(C)[S@](=O)N1Cc2cc(C(=O)NCc3ccccc3F)nc(-c3cccc(-c4ccncc4)c3)c2[C@@H]1CCO	T cruzi growth-1 99 | T cruzi growth-2 102 | T cruzi growth-3 inactive | NIH3T3 tox inactive | 3T3 cytotox 2 103
COC(=O)c1ccccc1NC(=O)CN1CCN(C)CC1	none (no result: GASC1 inh, T cruzi growth-1, Pf Dd2 inh)
O=C(NC(=S)NCc1cccnc1)c1ccc(-c2cccc(Cl)c2Cl)o1	none (no result: GASC1 inh, T cruzi growth-1, Pf Dd2 inh)
C[C@H](CO)N1C[C@H](C)[C@H](CN(C)S(=O)(=O)c2cccs2)Oc2ccc(NC(=O)Nc3ccc(C(F)(F)F)cc3)cc2C1=O	T cruzi growth-1 114.9 (no result: IDH1 R132H inh) | T cruzi growth-2 103.1 | T cruzi growth-3 inactive | NIH3T3 tox inactive | 3T3 cytotox 2 99.6
C/C=C/c1ccc2c(c1)O[C@H](CN(C)C(=O)c1ccncc1)[C@@H](C)CN([C@H](C)CO)S2(=O)=O	none
Cc1noc(C)c1S(=O)(=O)N(C)C[C@@H]1OCCCC[C@H](C)Oc2ccc(NS(=O)(=O)c3ccc(Cl)cc3)cc2C(=O)N([C@H](C)CO)C[C@@H]1C	T cruzi growth-1 98 | T cruzi growth-2 106 | T cruzi growth-3 inactive | NIH3T3 tox inactive | 3T3 cytotox 2 inactive
O=C(CCCCCCC(=O)Nc1ccccc1O)N/N=C/c1ccc(-c2cccc(Cl)c2)o1	none (no result: GASC1 inh, T cruzi growth-1, Pf Dd2 inh)
COc1ccc(Cl)cc1NC(=O)CSc1nnc(-c2ccccc2)n1C	none (no result: GASC1 inh, T cruzi growth-1, Pf Dd2 inh)
C[C@@H]1CCCCO[C@H](CN(C)Cc2ccc(Cl)c(Cl)c2)[C@@H](C)CN([C@@H](C)CO)C(=O)c2cc(NC(=O)CCC(F)(F)F)ccc2O1	T cruzi growth-1 98.2, Pf Dd2 inh -94.8 | T cruzi growth-2 inconclusive | T cruzi growth-3 113.7 | NIH3T3 tox inactive | 3T3 cytotox 2 105.9
C[C@@H]1CN([C@H](C)CO)S(=O)(=O)c2ccc(C3=CCCC3)cc2O[C@H]1CN(C)Cc1ccccc1	none
C[C@H]1CN([C@@H](C)CO)C(=O)c2cccc(N(C)C)c2O[C@@H]1CN(C)C(=O)Nc1cccc2ccccc12	none
CCn1c(SCC(=O)Nc2cccc(Br)c2)nnc1-c1ccc(C)cc1	none (no result: GASC1 inh, T cruzi growth-1, Pf Dd2 inh)
COc1ccc(NC(=O)N(C)C[C@@H]2Oc3ncc(-c4cccc(C(F)(F)F)c4)cc3C(=O)N([C@H](C)CO)C[C@@H]2C)cc1	T cruzi growth-1 103 | T cruzi growth-2 98 | T cruzi growth-3 inactive | NIH3T3 tox inactive | 3T3 cytotox 2 46
Cc1ccc(C)c(N(CC(=O)Nc2ccc(I)cc2)S(C)(=O)=O)c1	none (no result: GASC1 inh, T cruzi growth-1, Pf Dd2 inh)
CC(NS(=O)(=O)c1ccc(Cl)cc1)C(=O)Nc1ccccc1Sc1ccccc1 (stereo unspecified)	none (no result: GASC1 inh, T cruzi growth-1, Pf Dd2 inh)
C[C@H]1CCCCO[C@@H](CN(C)Cc2ccc(C(F)(F)F)cc2)[C@@H](C)CN([C@@H](C)CO)C(=O)c2cc(NC(=O)Nc3cccc4ccccc34)ccc2O1	T cruzi growth-1 inconclusive (no result: IDH1 R132H inh) | T cruzi growth-2 108 | T cruzi growth-3 108 | NIH3T3 tox inactive | 3T3 cytotox 2 inactive
C/C=C/c1ccc2c(c1)O[C@H](CN(C)Cc1ccncc1)[C@@H](C)CN([C@@H](C)CO)S2(=O)=O	T cruzi growth-1 108.6 | T cruzi growth-2 108.7 | T cruzi growth-3 101.6 | NIH3T3 tox inactive | 3T3 cytotox 2 28.5
CO[C@@H]1CN(C)C(=O)c2ccc(NC(=O)C3CCC3)cc2OC[C@H](C)N(CC2CCCCC2)C[C@@H]1C	none

Screening data (PubChem BioAssay)
